Compound activity deposited in PubChem by The Scripps Research Institute Molecular Screening Center.
CHRM4 agonist: agonists of human muscarinic M4 receptor (CHRM4). activation, % at 3 µM. 360,000 tested, 0.14% active. CHO-K1 hM4/Gqi5, Fluo-8 calcium fluorescence; vehicle 0%, full acetylcholine response 100%. P08173;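 active = activation above the run mean over all test wells plus 3 SD, cut at about 32% in these data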;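 also: peak over basal fluorescence ratio per well then scaled between controls; 0% = DMSO wells and 100% = acetylcholine at EC100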
Target sequence (P08173 whole entry, looked up): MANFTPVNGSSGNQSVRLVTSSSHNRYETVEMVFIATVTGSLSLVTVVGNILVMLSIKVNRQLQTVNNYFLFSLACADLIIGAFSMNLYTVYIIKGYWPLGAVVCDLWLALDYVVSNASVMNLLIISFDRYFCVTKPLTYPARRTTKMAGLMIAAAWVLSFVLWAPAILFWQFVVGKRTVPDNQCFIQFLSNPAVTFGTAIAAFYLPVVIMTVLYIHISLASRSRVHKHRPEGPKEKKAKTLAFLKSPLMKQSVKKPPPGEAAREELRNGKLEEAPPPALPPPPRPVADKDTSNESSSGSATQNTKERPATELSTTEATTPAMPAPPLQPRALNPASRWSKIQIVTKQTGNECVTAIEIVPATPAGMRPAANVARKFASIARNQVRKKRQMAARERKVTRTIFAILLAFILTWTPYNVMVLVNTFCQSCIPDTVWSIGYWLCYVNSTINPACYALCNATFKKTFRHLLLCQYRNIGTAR
CHRM5 antagonist: antagonists of human muscarinic M5 receptor (CHRM5). P08912. CHO-hM5 cells, Fluo-8 calcium fluorescence, ACh EC80. inhibition, % at 3 µM. 360,000 tested, 0.59% active;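 active = inhibition above a per-plate cutoff, the mean of that plate's test compounds plus 3 SD, cut at about 27% in these data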;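 also: 0% = acetylcholine EC80 with DMSO and 100% = DMSO without agonist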
M5 ag: agonists of human muscarinic M5 receptor (CHRM5); CHO-K1 hM5 cells, Fluo-8 calcium fluorescence; 0% DMSO wells, 100% maximal acetylcholine response; P08912; activation, % at 3 µM; 360,000 tested, 0.19% active;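 active = activation above the run's mean over test compounds plus 3 SD, cut at about 23% in these data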;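 also: signal is peak over basal fluorescence ratio across the kinetic read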
CHRM4 antagonist: antagonists of human muscarinic M4 receptor (CHRM4); P08173; CHO-hM4 cells, ACh EC80, Fluo-8 calcium fluorescence; inhibition, % at 3 µM; 360,000 tested, 0.73% active; AID 624125;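 active = inhibition above its plate's cutoff, the mean inhibition of sample wells plus 3 SD, cut at about 27% in these data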;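 also: 0% = acetylcholine EC80 with DMSO and 100% = DMSO without agonist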
CHRM5 PAM: positive allosteric modulators of human muscarinic M5 receptor; P08912; CHO-K1 hM5, Fluo-8 calcium, ACh EC20 PAM; 0% = ACh EC20, 100% = ACh EC100; activation, % at 3 µM; 360,000 tested, 0.3% active; AID 624038;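 active = activation above the run cutoff, the mean activation of all test compounds plus 3 SD, cut at about 18% in these data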
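Test system: CHO-K1 hM5 cells / Doses: single-point, 3 µM nominal / Times: Post-acetylcholine fluorescence recording 140 s / Technique: Fluo-8 calcium fluorescence / Measure: Max/basal fluorescence ratio as % of EC20–EC100 ACh window / Benchmarks: low control EC20 acetylcholine (0%), high control EC100 acetylcholine (100%) / Replicates: one well per compound, no replicates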
M4 PAM: CHRM4 positive allosteric modulation. CHO-K1 hM4/Gqi5, Fluo-8 calcium fluorescence, ACh EC20; 0% = ACh EC20, 100% = maximal ACh. activation, % at 3 µM. 360,000 tested, 0.4% active. AID 624126;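 active = activation above its plate's cutoff, the mean activation of sample wells plus 3 SD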
Numbers without * were called inactive. An excerpt weighted towards active compounds, which were near 1.8% of everything screened.

SMILES	CHRM4 agonist	CHRM5 antagonist	M5 ag	CHRM4 antagonist	CHRM5 PAM	M4 PAM
COc1ccc(C(=O)CC(C(=O)O)c2ccc(OC)c(OC)c2)cc1OC (stereo not drawn)	0	11	1	-2	-4	3
Cn1cc(C(=O)c2cccc(Cl)c2Cl)cc1C(=O)O	-1	-6	-5	-6	21*	14
Cn1c(=O)[nH]c(=O)c2c1nc(SCC(=O)O)n2CCOc1ccccc1	-1	5	-6	54*	-8	-15
S=C(Nc1ccc(Cl)c(Cl)c1)NC1CCCCC1	18	29*	3	15	-23	-10
COc1cc(Cl)c(C)cc1NCC(=O)Nc1cccc(S(=O)(=O)N2CCCC2)c1	1	17	-2	-1	-4	1
O=C(Nc1ccc(Cl)c(Cl)c1)c1ccccc1	3	5	-2	6	-1	-6
O=c1c2ccccc2n2c(-c3cccc(Cl)c3)nnc2n1Cc1ccccc1	3	-2	1	-6	-3	8
CC1(C(=O)NCc2ccc(F)c(F)c2)Cc2c(-c3ccccc3)ccnc2O1 (stereo not drawn)	2	1	-2	-16	-1	0
O=C1NC(=Nc2ccccc2)SC1Cc1ccccc1 (stereo not drawn)	18	27*	-3	-2	-11	-4
Cc1cc(N2CCCC2=O)cc(C)c1S(=O)(=O)NCCOc1ccc(C(C)(C)C)cc1	12	33*	2	28*	-26	-17
CCOc1ccc(NC(=O)Cn2sc3nc(C)cc(C)c3c2=O)cc1	18	5	6	55*	-6	-30
CC(=O)c1cccc(OCc2cc(C(=O)N(C)Cc3cnccn3)no2)c1	3	1	1	-8	1	5
Cc1ccc(S(=O)(=O)NCCCN2CCCC2)cc1	6	23	-3	17	15	21*
CN(Cc1ccccc1)c1nc2c(c(=O)n(C)c(=O)n2C)n1CCCc1ccccc1	3	13	-5	27*	-16	-10
CC[C@@]12C(=O)N(c3ccc(OC)cc3)C(=O)N1[C@H](c1ccc(Cl)cc1)[C@@H]1C(=O)N(C3CCCCC3)C(=O)[C@@H]12	2	3	1	-5	0	18
Cc1sc2ncnc(N/N=C/c3ccc(O)cc3)c2c1C	3	-4	2	-1	-2	19
Cc1ccc(C)c(/C(O)=C2\C(=O)C(=O)N(CCCn3ccnc3)C2c2cccnc2)c1 (stereo not drawn)	0	8	-1	-13	20*	6
CCOC(=O)C1CCCN(C(=O)c2cc(C)oc2C)CC1 (stereo not drawn)	1	-1	0	3	0	6
O=C(O)c1ccccc1-c1nnc2c(Cl)cc(C(F)(F)F)cn12	0	13	-1	-11	-2	5
CC1Oc2ccccc2N(CC(=O)N2CCCc3ccccc32)C1=O (stereo not drawn)	3	-5	-5	-7	4	0
CC1(C)C[C@H]2C3=CCC4[C@@]5(C)CC[C@H](O[C@@H]6O[C@H](C(=O)O)[C@@H](O)[C@H](O)[C@H]6O)[C@@](C)(CO)C5CC[C@@]4(C)[C@]3(C)C[C@H](O)[C@@]2(CO)[C@@H](O)[C@@H]1O (stereo partly drawn)	1	15	0	-1	-1	12
Cc1noc(C)c1CSc1ccccc1C(=O)Nc1nccs1	1	-8	-5	-7	30*	5
CCC(=O)N1CCc2cc(Br)cc(S(=O)(=O)CCC(=O)NCC3CCCO3)c21 (stereo not drawn)	1	-12	10	3	19*	-2
c1ncn(C23CC4CC(CC(C4)C2)C3)n1	0	1	-3	-16	21*	11
COc1ccc(NC(=O)CCSc2nc(C)cs2)cc1	1	-5	0	-5	-2	1
SMILES	CHRM4 agonist	CHRM5 antagonist	M5 ag	CHRM4 antagonist	CHRM5 PAM	M4 PAM
CCOC(=O)CN(C(=O)COC(=O)C1=NNC(=O)CC1)c1ccc(F)cc1	1	17	-1	-5	-3	3
CN(C)S(=O)(=O)c1ccc(-c2csc(N/N=C/c3ccco3)n2)cc1	23	24	6	30*	-34	-33
COc1ccccc1NC(=O)O/N=C(\N)c1ccccc1	0	1	-1	4	0	4
CC(C)(C#CC(O)(c1ccccc1)c1ccccc1)N1CCCCC1	1	42*	-19	47*	-30	-16
CCCC(CCC)C(=O)Nc1ccc2c(c1)N(C(=O)CN1CCN(C)CC1)c1ccccc1CC2	1	31*	-11	44*	-19	-24
COc1cccc(NC(=O)COC(=O)CCn2c(C)csc2=O)c1	0	1	3	-1	-5	3
COc1ccc(-c2cc(C(=O)N3CCN(c4ccccn4)CC3)c3ccccc3n2)cc1	16	25	2	27*	-17	-26
C[C@H]1CN(c2ccccc2)C(=O)[C@@H]1CC(=O)Nc1ccc(Br)cc1	12	27*	4	0	-10	0
COc1ccc(-n2c(SCC(=O)N(C)C3CCS(=O)(=O)C3)nc3ccc(O)cc3c2=O)cc1OC (stereo not drawn)	1	29*	-2	0	-8	-1
CC(C)C(=O)Nc1ccc(-c2nc3ncccc3o2)cc1	1	30*	-3	12	-3	-7
O=C(NC1CCCC1)C(C1CC1)n1c(C2CCCC2)nc2ccccc21 (stereo not drawn)	1	5	-1	-21	0	6
Cc1ccccc1/C=N/NC(=O)Cn1nnc(N)n1	1	-8	-1	-7	7	12
CN(CCCNC(=O)c1ccc(CS(=O)c2ccc(Br)cc2)o1)Cc1ccccc1 (stereo not drawn)	0	9	-9	14	-6	-8
Oc1c(N=Nc2ccccn2)ccc2ccccc12	1	33*	-7	35*	-14	0
c1ccc(C(c2ccccc2)c2noc(CN3CCN(C4CCCC4)CC3)n2)cc1	0	11	-11	30*	-20	-21
CN(c1ccccc1)S(=O)(=O)c1cccc(NC(=O)CSc2nnc(N)s2)c1	13	16	4	11	-17	-14
OC(c1ccccc1)(c1ccccc1)C1CCN(CCCOc2cccc(OC(F)(F)F)c2)CC1	17	5	0	32*	-16	-13
COc1ccc2c(c1)cc1c(=O)n(CC(=O)NC(C)CCc3ccccc3)nc(C)n12 (stereo not drawn)	1	-11	-4	-14	6	15*
CCc1cc(=O)oc2c(C)c(OCC(=O)NC3CC(C)(C)NC(C)(C)C3)ccc12	2	-9	-6	-20	-1	8
